Experimental data taken from ChEMBL document CHEMBL1153146, “Novel potent apoA-I peptide mimetics that stimulate cholesterol efflux and pre-beta particle formation in vitro” (Bioorg Med Chem Lett, 2010).
Starred links: 1 amine or outer side, 2 acyl side, 3 side chain; linkers in the order of their positions; H or OH if unused. Positions of bridges follow the written chain, without caps; N, C: chain ends. Non-standard residues stand in square brackets, D forms with d. Residues, ends and D or L forms follow the SMILES beside them. X1 = O=C([C@@H](CCCCC=[*:3])N[*:1])[*:2]; X2 = O=C([C@H](CCCCCC=[*:3])N[*:1])[*:2]; Gla = N[C@@H](CC(C(=O)O)C(=O)O)C(=O)O; Aib = CC(C)(N)C(=O)O

Experiments:
RAW264.7 [1] = assay: Cytotoxicity against mouse RAW264.7 cells after 24 hrs by MTT assay; format: cell-based; conditions: RAW264.7, 24 h
In short: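 RAW macrophage cytotoxicity examined at peptide concentrations up to 160 µM.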

[2] = Toxicity in human RBC assessed as hemolysis; format: cell-based, Erythrocyte; conditions: red blood cells (RBC)
In short: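 Red blood cell lysis assay; cytotoxicity reported as IC50 in µM.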

RAW264.7 [3] = assay: Induction of [3H]cholesterol efflux in mouse RAW264.7 cells at 30 uM after 24 hrs by scintillation counting; format: functional, cell-based
RAW264.7 [4] = assay: Induction of [3H]cholesterol efflux in mouse RAW264.7 cells after 24 hrs by scintillation counting; format: functional, cell-based
In short: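 Cholesterol efflux from RAW macrophages; EC50 reported in µM as the mean of three experiments.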

[5] = Mus musculus, RAW264.7, read-out: EC50

Molecule	IC50 (RAW264.7 [1])	IC50 [2]	cholesterol efflux (RAW264.7 [3])	EC50 (RAW264.7 [4]; [5])	EC50 (RAW264.7 [4]; raw264.7)
CC(C)C[C@H](NC(=O)[C@H](CCCCN)NC(=O)[C@H](CCC(N)=O)NC(=O)[C@H](CCCCN)NC(=O)[C@H]1CCC/C=C\CCC[C@@H](NC(=O)[C@H](CCC(=O)O)NC(=O)[C@H](CC(N)=O)NC(=O)[C@H](CC(C)C)NC(=O)[C@H](CCCCN)NC(=O)[C@H](CCC(=O)O)NC(=O)[C@H](CCCNC(=N)N)NC(=O)[C@H](Cc2ccccc2)NC(=O)[C@H](CCC(=O)O)NC(=O)[C@H](CC(=O)O)NC(=O)[C@H](CC(C)C)NC(=O)[C@@H](NC(=O)[C@@H]2CCCN2)C(C)C)C(=O)N[C@@H](CC(C)C)C(=O)N[C@@H](CCC(=O)O)C(=O)N[C@@H](C)C(=O)N1)C(=O)N[C@@H](CCCCN)C(=O)O	> 160 µM	> 160 µM	2%		
C=CCCC[C@@H](NC(=O)[C@H](CCC(=O)O)NC(=O)[C@H](CC(N)=O)NC(=O)[C@H](CC(C)C)NC(=O)[C@@H](CCCC=C)NC(=O)[C@H](CCC(=O)O)NC(=O)[C@H](CCCNC(=N)N)NC(=O)[C@H](Cc1ccccc1)NC(=O)[C@H](CCC(=O)O)NC(=O)[C@H](CC(=O)O)NC(=O)[C@H](CC(C)C)NC(=O)[C@@H](NC(=O)[C@@H]1CCCN1)C(C)C)C(=O)N[C@@H](CC(C)C)C(=O)N[C@@H](CCC(=O)O)C(=O)N[C@@H](C)C(=O)N[C@@H](CC(C)C)C(=O)N[C@@H](CCCCN)C(=O)N[C@@H](CCC(N)=O)C(=O)N[C@@H](CCCCN)C(=O)N[C@@H](CC(C)C)C(=O)N[C@@H](CCCCN)C(=O)O	> 160 µM	> 160 µM		46 µM	
CC(C)C[C@H](NC(=O)[C@H](C)NC(=O)[C@H](CCC(=O)O)NC(=O)[C@H](CC(C)C)NC(=O)[C@H]1CCC/C=C\CCC[C@@H](NC(=O)[C@H](CCC(=O)O)NC(=O)[C@H](CCCNC(=N)N)NC(=O)[C@H](Cc2ccccc2)NC(=O)[C@H](CCC(=O)O)NC(=O)[C@H](CC(=O)O)NC(=O)[C@H](CC(C)C)NC(=O)[C@@H](NC(=O)[C@@H]2CCCN2)C(C)C)C(=O)N[C@@H](CC(C)C)C(=O)N[C@@H](CC(N)=O)C(=O)N[C@@H](CCC(=O)O)C(=O)N1)C(=O)N[C@@H](CCCCN)C(=O)N[C@@H](CCC(N)=O)C(=O)N[C@@H](CCCCN)C(=O)N[C@@H](CC(C)C)C(=O)N[C@@H](CCCCN)C(=O)O	> 160 µM	> 160 µM		10 µM	
C=CCCCCC[C@H](NC(=O)[C@H](CCC(=O)O)NC(=O)[C@H](CC(=O)O)NC(=O)[C@H](CC(C)C)NC(=O)[C@@H](NC(=O)[C@@H]1CCCN1)C(C)C)C(=O)N[C@@H](CCCNC(=N)N)C(=O)N[C@@H](CCC(=O)O)C(=O)N[C@@H](CCCCN)C(=O)N[C@@H](CC(C)C)C(=O)N[C@@H](CC(N)=O)C(=O)N[C@H](CCC(=O)O)C(=O)N[C@@H](CCCCC=C)C(=O)N[C@H](CC(C)C)C(=O)N[C@H](CCC(=O)O)C(=O)N[C@H](C)C(=O)N[C@H](CC(C)C)C(=O)N[C@H](CCCCN)C(=O)N[C@H](CCC(N)=O)C(=O)N[C@H](CCCCN)C(=O)N[C@H](CC(C)C)C(=O)N[C@H](CCCCN)C(=O)O	> 160 µM	> 160 µM		1.3 µM	
CC(C)C[C@H](NC(=O)[C@H](C)NC(=O)[C@H](CCC(=O)O)NC(=O)[C@H](CC(C)C)NC(=O)[C@@H]1CCC/C=C\CCC[C@@H](NC(=O)[C@H](CCC(=O)O)NC(=O)[C@H](CCCNC(=N)N)NC(=O)[C@H](Cc2ccccc2)NC(=O)[C@H](CCC(=O)O)NC(=O)[C@H](CC(=O)O)NC(=O)[C@H](CC(C)C)NC(=O)[C@@H](NC(=O)[C@@H]2CCCN2)C(C)C)C(=O)N[C@@H](CC(C)C)C(=O)N[C@@H](CC(N)=O)C(=O)N[C@@H](CCC(=O)O)C(=O)N1)C(=O)N[C@@H](CCCCN)C(=O)N[C@@H](CCC(N)=O)C(=O)N[C@@H](CCCCN)C(=O)N[C@@H](CC(C)C)C(=O)N[C@@H](CCCCN)C(=O)O	> 160 µM	> 160 µM			Not Active
C=CCCC[C@@H](NC(=O)[C@H](C)NC(=O)[C@H](CCC(=O)O)NC(=O)[C@H](CC(C)C)NC(=O)[C@@H](CCCC=C)NC(=O)[C@H](CCC(=O)O)NC(=O)[C@H](CC(N)=O)NC(=O)[C@H](CC(C)C)NC(=O)[C@H](CCCCN)NC(=O)[C@H](CCC(=O)O)NC(=O)[C@H](CCCNC(=N)N)NC(=O)[C@H](Cc1ccccc1)NC(=O)[C@H](CCC(=O)O)NC(=O)[C@H](CC(=O)O)NC(=O)[C@H](CC(C)C)NC(=O)[C@@H](NC(=O)[C@@H]1CCCN1)C(C)C)C(=O)N[C@@H](CCCCN)C(=O)N[C@@H](CCC(N)=O)C(=O)N[C@@H](CCCCN)C(=O)N[C@@H](CC(C)C)C(=O)N[C@@H](CCCCN)C(=O)O	> 160 µM	> 160 µM	3%		
CC(C)C[C@H](NC(=O)[C@H](C)NC(=O)[C@H](CCC(=O)O)NC(=O)[C@H](CC(N)=O)NC(=O)[C@H](CC(C)C)NC(=O)[C@H](CCCCN)NC(=O)[C@H](CCC(=O)O)NC(=O)[C@H](CCCNC(=N)N)NC(=O)[C@H](Cc1ccccc1)NC(=O)[C@H](CCC(=O)O)NC(=O)[C@H](CC(=O)O)NC(=O)[C@H](CC(C)C)NC(=O)[C@@H](NC(=O)[C@@H]1CCCN1)C(C)C)C(=O)N[C@@H](CC(C(=O)O)C(=O)O)C(=O)N[C@@H](C)C(=O)N[C@@H](CC(C)C)C(=O)N[C@@H](CCCCN)C(=O)N[C@@H](CCC(N)=O)C(=O)N[C@@H](CCCCN)C(=O)N[C@@H](CC(C)C)C(=O)N[C@@H](CCCCN)C(=O)O (H-PVLDEFREKLNEAL[Gla]ALKQKLK-OH)	> 160 µM	75 µM		234 µM	
CC(C)C[C@H](NC(=O)[C@H](CCCCN)NC(=O)[C@H](CCC(N)=O)NC(=O)[C@H](CCCCN)NC(=O)[C@H](CC(C)C)NC(=O)C(C)(C)NC(=O)[C@H](CCC(=O)O)NC(=O)[C@H](CC(C)C)NC(=O)C(C)(C)NC(=O)[C@H](CCC(=O)O)NC(=O)[C@H](CC(N)=O)NC(=O)[C@H](CC(C)C)NC(=O)[C@H](CCCCN)NC(=O)[C@H](CCC(=O)O)NC(=O)[C@H](CCCNC(=N)N)NC(=O)[C@H](Cc1ccccc1)NC(=O)[C@H](CCC(=O)O)NC(=O)[C@H](CC(=O)O)NC(=O)[C@H](CC(C)C)NC(=O)[C@@H](NC(=O)[C@@H]1CCCN1)C(C)C)C(=O)N[C@@H](CCCCN)C(=O)O (H-PVLDEFREKLNE[Aib]LE[Aib]LKQKLK-OH)	> 160 µM	> 160 µM		23 µM	
CC(C)C[C@H](NC(=O)[C@H](C)NC(=O)[C@H](CC(C(=O)O)C(=O)O)NC(=O)[C@H](CC(C)C)NC(=O)C(C)(C)NC(=O)[C@H](CCC(=O)O)NC(=O)[C@H](CC(N)=O)NC(=O)[C@H](CC(C)C)NC(=O)[C@H](CCCCN)NC(=O)[C@H](CCC(=O)O)NC(=O)[C@H](CCCNC(=N)N)NC(=O)[C@H](Cc1ccccc1)NC(=O)[C@H](CCC(=O)O)NC(=O)[C@H](CC(=O)O)NC(=O)[C@H](CC(C)C)NC(=O)[C@@H](NC(=O)[C@@H]1CCCN1)C(C)C)C(=O)N[C@@H](CCCCN)C(=O)N[C@@H](CCC(N)=O)C(=O)N[C@@H](CCCCN)C(=O)N[C@@H](CC(C)C)C(=O)N[C@@H](CCCCN)C(=O)O (H-PVLDEFREKLNE[Aib]L[Gla]ALKQKLK-OH)	> 160 µM	75 µM		41 µM	
CC(C)C[C@H](NC(=O)[C@H](C)NC(=O)[C@H](CCC(=O)O)NC(=O)[C@H](CC(N)=O)NC(=O)[C@H](CC(C)C)NC(=O)[C@H](CCCCN)NC(=O)[C@H](CC(C(=O)O)C(=O)O)NC(=O)[C@H](CCCNC(=N)N)NC(=O)[C@H](Cc1ccccc1)NC(=O)[C@H](CCC(=O)O)NC(=O)[C@H](CC(=O)O)NC(=O)[C@H](CC(C)C)NC(=O)[C@@H](NC(=O)[C@@H]1CCCN1)C(C)C)C(=O)N[C@@H](CCC(=O)O)C(=O)N[C@@H](C)C(=O)N[C@@H](CC(C)C)C(=O)N[C@@H](CCCCN)C(=O)N[C@@H](CCC(N)=O)C(=O)N[C@@H](CCCCN)C(=O)N[C@@H](CC(C)C)C(=O)N[C@@H](CCCCN)C(=O)O (H-PVLDEFR[Gla]KLNEALEALKQKLK-OH)	> 160 µM	40 µM		142 µM	
CC(C)C[C@H](NC(=O)[C@H](C)NC(=O)[C@H](CCC(=O)O)NC(=O)[C@H](CC(C)C)NC(=O)C(C)(C)NC(=O)[C@H](CCC(=O)O)NC(=O)[C@H](CC(N)=O)NC(=O)[C@H](CC(C)C)NC(=O)[C@H](CCCCN)NC(=O)[C@H](CC(C(=O)O)C(=O)O)NC(=O)[C@H](CCCNC(=N)N)NC(=O)[C@H](Cc1ccccc1)NC(=O)[C@H](CCC(=O)O)NC(=O)[C@H](CC(=O)O)NC(=O)[C@H](CC(C)C)NC(=O)[C@@H](NC(=O)[C@@H]1CCCN1)C(C)C)C(=O)N[C@@H](CCCCN)C(=O)N[C@@H](CCC(N)=O)C(=O)N[C@@H](CCCCN)C(=O)N[C@@H](CC(C)C)C(=O)N[C@@H](CCCCN)C(=O)O (H-PVLDEFR[Gla]KLNE[Aib]LEALKQKLK-OH)	> 160 µM	75 µM		44 µM	
CC.CC(C)C[C@H](NC(=O)[C@H](C)NC(=O)[C@H](CCC(=O)O)NC(=O)[C@H](CC(C)C)NC(=O)[C@@H]1CCCCC/C=C\CCCC[C@@H](NC(=O)[C@H](CCC(=O)O)NC(=O)[C@H](CC(=O)O)NC(=O)[C@H](CC(C)C)NC(=O)[C@@H](NC(=O)[C@@H]2CCCN2)C(C)C)C(=O)N[C@@H](CCCNC(=N)N)C(=O)N[C@@H](CCC(=O)O)C(=O)N[C@@H](CCCCN)C(=O)N[C@@H](CC(C)C)C(=O)N[C@@H](CC(N)=O)C(=O)N[C@@H](CCC(=O)O)C(=O)N1)C(=O)N[C@@H](CCCCN)C(=O)N[C@@H](CCC(N)=O)C(=O)N[C@@H](CCCCN)C(=O)N[C@@H](CC(C)C)C(=O)N[C@@H](CCCCN)C(=O)O (H-PVLDE[X1]REKLNE[X2]LEALKQKLK-OH; staple (Z) 6-13)	> 160 µM	> 160 µM		2 µM	
H-PVLDEFREKLNEELEALKQKLK-OH	> 160 µM	40 µM			Not Active
